The results in this text go back to publication PMC5367588 (International Journal of Nanomedicine, 2017).

Where only a bound is given, the exact number is not on record here.

The test system of series [1] is HepG2, MCF-7, and SW480 cells. The series can be described thus: In vitro cytotoxicity. The class given is cell-based. The conditions noted are these: MTT assay, three cell lines, 48 h. The essentials:
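Cells grown in RPMI 1640 or L-15 with 10% FBS were seeded at 5,000 cells/well and left to attach overnight. Graded concentrations of test compound were applied in quintuplicate for 48 h at 37°C and 5% CO2. MTT was added for 4 h and absorbance read at 490 nm. IC50 was taken as the concentration giving 50% growth inhibition; the assay was run three times.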
For orientation: Formazan colour is commonly taken as a measure of viable cells.

A short description of series [2]: In vivo pharmacokinetics and biodistribution. More on the design: species or system tumor-bearing nude mice. Particulars: for AUC0–inf / MRT0–inf: i.v. 5.0 mg/kg 10-HCPT injection or 35.1 mg/kg compound F solution, mice, n=6; for T2/1: blood circulation, i.v. single dose equal to 10-HCPT 5 mg/kg, tumor-bearing mice; for AUC(0-inf) / MRT inf: female, BALB/c (nude), mouse, iv, 5 mg/kg. The essentials:
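Tumor-bearing nude mice (n=6 per group) got one i.v. dose of free parent drug 5 mg/kg or parent-equivalent conjugate. Orbital blood was taken from 10 min to 48 h, and heart, liver, spleen, lung, kidney, brain and tumor were collected. Plasma or saline tissue homogenate was hydrolysed with 0.1 N NaOH (37°C, 20 min), then neutralised with HCl. Camptothecin internal standard was added before acetonitrile extraction. Parent drug was quantified by UPLC/MS and PK parameters derived with software.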

Series [3] is described as follows: Characterization of compound F self-assembly micelles. Type of series: physicochemical. Particulars: in water.
The nature of series [4]: Drug release from conjugates in phosphate-buffered saline. The class given is physicochemical. An outline of the steps: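 Conjugate at 0.5 mg/mL final in 0.01 mol/L PBS at pH 3.0, 4.0, 5.0, 6.0 and 7.4, held at 37°C for 48 h. Supernatants were analysed by UPLC/MS in MRM mode using the 477.0/433.1 transition for the released ester.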
A short description of series [5]: Drug release from conjugates in plasma. The conditions noted are these: for amount of compound B released from the conjugate: plasma. The class given is in vitro ADME, human. The essentials: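 Conjugate stock (5.0 mg/mL) was added to human serum to 0.5 mg/mL final, with camptothecin internal standard at 1.0 µg/mL final, at 37°C. Samples were taken from 0.5 to 48 h, protein-precipitated with acetonitrile, centrifuged, dried under N2 at 40°C and reconstituted in acetonitrile. Analysis was by UPLC/MS against serum standards of 0.5–1,000 ng/mL using the internal standard method.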

Series [6] has as its system tumor-bearing nude mouse models. As to the kind of experiment: In vivo antitumor efficacy. More on the design: species or system mice. Particulars: for tumor growth inhibition effect (TIR): tail vein injection, equivalent to 5.0 mg/kg 10-HCPT once a day for 14 days, n=8. An outline of the steps: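 Dosing began in tumor-bearing nude mice once tumors reached ~50–100 mm3; groups (n=8) were balanced for weight and tumor size. Mice received saline, commercial parent-drug injection 5.0 mg/kg, or conjugate 35.1 mg/kg (parent-equivalent 5.0 mg/kg) by tail vein once daily for 14 days. Tumor volume (a×b²/2) was measured every 2 days; toxicity was judged from behaviour and weight loss.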

A short description of series [7]: Water solubility of the prodrug. The class given is physicochemical. Particulars: prodrug relative to 10-HCPT.
Where [8] appears, read: once a day for 14 days, tail vein.

In the case of “10-HCPT-thiosemicarbazide-PEG2000-MeO conjugate [compound F]”, the “cytotoxicity (in words)” value in series [1] was “strongest cytotoxicity”. Besides, the “AUC0–inf” value is reported as 3,795.7±1,539.3 µg/L h in series [2] (Heart); 1,260.4±585.8 µg/L h in series [2] (Kidney); 52,688.4±3,111.2 µg/L h in series [2] (Liver); 293,117.9±31,343.1 µg/L h in series [2] (Lung); 173,410.1±13,824.5 µg/L h in series [2] (Plasma); 8,993.1±1,534.3 µg/L h in series [2] (Spleen). Further, the “AUC0–inf” value in series [2] (Tumor) is 162,823.9±19,289.2 µg/L h. In addition, the “MRT0–inf” value amounted to 4.379 ± 1.171 h in series [2] (Heart); 2.948 ± 0.548 h in series [2] (Kidney); 10.07 ± 0.957 h in series [2] (Liver); 6.96 ± 0.178 h in series [2] (Lung); 28.975 ± 1.238 h in series [2] (Plasma); 7.756 ± 1.518 h in series [2] (Spleen). In series [2] (Tumor), the “MRT0–inf” value was found to be 39.873 ± 4.549 h. For the same compound, the T2/1 in series [2] worked out at 10.516 ± 1.158 h. In series [2] (tumor), the “AUC0–inf in tumor relative to 10-HCPT solution” value stood at 7.76 fold. Further, the “MRT0–inf in tumors compared with 10-HCPT solution” value in series [2] (tumor) was 4.31 fold. The “concentration at which conjugates self-assemble into micelles” value in series [3] is given as 7.5 mg/mL. Also, the “amount of compound B released from the conjugate” value in series [4] (PBS pH 5.0, 37°C, after 4 h) was about 100%; in series [4] (PBS pH 7.4, 37°C, after 1 h), 2%; in series [4] (PBS pH 7.4, 37°C, after 4 h), 8%; in series [4] (pH 7.4 PBS, after 48 h), under 30%; in series [5] (37°C, after 1 h), 5%; in series [5] (37°C, after 4 h), 15%. In addition, the “amount of compound B released from the conjugate” value in series [5] (after 48 h) is given as under 30%. For the same compound, the “stability (in words)” value in series [4] (phosphate-buffered saline (pH 7.4)) and in series [5] (rat plasma) was “good stability” each time. Further, the “body weight change (in words)” value in series [6] (setting [8]) was “did not cause significant loss of body weight”. Moreover, the “tumor volume (in words)” value in series [6] (once a day for 14 days, tail vein, P<0.05) is listed as “significantly smaller than that of the group treated with either saline or 10-HCPT solution”. The “tumor growth inhibition effect (TIR)” value in series [6] was 82.66%±7.175. Further, the water solubility increase entry in series [7] was “over 3,000 times”.

5-carbonyl caproic acid: the “cytotoxicity (in words)” value in series [1] was “almost no cytotoxicity”.

In the case of `CC[C@@]1(O)C(=O)OCc2c1cc1n(c2=O)Cc2cc3cc(O)ccc3nc2-1` [10-HCPT, 10-Hydroxycamptothecin, reference compound], in series [2], the T2/1 is 1.859 ± 1.385 h. Also, the AUC(0-inf) was 11600 ng·h/mL in series [2] (heart); 2090 ng·h/mL in series [2] (kidney); 28700 ng·h/mL in series [2] (liver); 130000 ng·h/mL in series [2] (lung); 8410 ng·h/mL in series [2] (plasma); 5040 ng·h/mL in series [2] (spleen). This compound also registered an AUC(0-inf) in series [2] (tumor) of 21000 ng·h/mL. Besides, the MRT inf came out at 6.18 ± 1.5 h in series [2] (heart); 5.96 ± 1.09 h in series [2] (kidney); 5.69 ± 0.845 h in series [2] (liver); 4.79 ± 0.648 h in series [2] (lung); 6.15 ± 0.964 h in series [2] (plasma); 5.68 ± 0.771 h in series [2] (spleen). This compound returned an MRT inf in series [2] (tumor) of 9.25 ± 1.03 h. In addition, in series [6] (setting [8]), the “body weight change (in words)” value is “significant body weight loss”. For the same compound, in series [6], the “tumor growth inhibition effect (TIR)” value is given as 63.85%±5.233.

The term AUC(0-inf) denotes the area under the concentration-time curve extrapolated to infinity. A low value points to less exposure. One may read the MRT inf as the average time that molecules of a dose stay in the body.
